Assay results as given in ChEMBL document CHEMBL3414471 (J Med Chem, 2015).
Calls of active or inactive are those of the source. No cut-off for these calls is given here.

What was measured:
[1] = molecular target: T1, 5-hydroxytryptamine receptor 2C (Homo sapiens) (UniProt P28335); assay: (§1) Agonist activity at 5HT2C receptor (unknown origin) relative to control
T1 sequence (whole entry): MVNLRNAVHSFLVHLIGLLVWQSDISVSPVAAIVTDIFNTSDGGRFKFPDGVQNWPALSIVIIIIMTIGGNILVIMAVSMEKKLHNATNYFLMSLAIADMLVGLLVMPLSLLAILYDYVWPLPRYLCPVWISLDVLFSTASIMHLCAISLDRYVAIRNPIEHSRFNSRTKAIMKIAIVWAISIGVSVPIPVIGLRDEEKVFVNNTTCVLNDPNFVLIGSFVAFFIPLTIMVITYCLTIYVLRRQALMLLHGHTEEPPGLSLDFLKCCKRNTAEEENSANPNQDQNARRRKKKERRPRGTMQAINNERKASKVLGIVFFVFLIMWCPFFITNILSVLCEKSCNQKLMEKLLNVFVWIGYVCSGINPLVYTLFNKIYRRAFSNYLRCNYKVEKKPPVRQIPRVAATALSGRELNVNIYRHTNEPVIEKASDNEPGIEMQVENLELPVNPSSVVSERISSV

[2] = molecular target: T2, 5-hydroxytryptamine receptor 2C (Homo sapiens, UniProt P28335); assay: as §1
T2 sequence (P28335 whole entry): T1 sequence (whole entry)

Homo sapiens = species: Homo sapiens; assay: Selectivity ratio of EC50 for 5HT2B receptor (unknown origin) to EC50 for 5HT2C receptor (unknown origin)
[3] = molecular target: T3, 5-hydroxytryptamine receptor 2B (Homo sapiens, UniProt P41595); assay: Agonist activity at 5HT2B receptor (unknown origin) relative to control
In short: (§2)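 Flp-In-293 cells stably expressing human 5-HT2A, 5-HT2B or 5-HT2C-INI; grown 24–48 h in DMEM/10% dialyzed FBS, plated on poly-L-Lys at 12000 cells/well in 1% dialyzed FBS for 24 h. Loaded 1 h at 37 °C with calcium dye in HBSS, 20 mM Hepes pH 7.40, 2.5 mM probenecid.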

[4] = molecular target: T3, 5-hydroxytryptamine receptor 2B; assay: Agonist activity at human 5-HT2B receptor expressed in HEK293 cells assessed as calcium flux by FLIPR assay; type: functional, cell-based
[5] = molecular target: T3, 5-hydroxytryptamine receptor 2B; assay: Agonist activity at human 5-HT2B receptor expressed in HEK293 cells assessed as calcium flux by FLIPR assay relative to 5-HT; type: functional, cell-based; in short: as §2
Liver microsome = assay: Metabolic stability in human liver microsomes; type: ADME
In short: (§3)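 Incubation with human or CD-1 mouse liver microsomes for 1 h; stability expressed as % parent compound remaining.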

CYP3A = CYP3A (Homo sapiens, UniProt P08684+P20815+P24462+Q9HB55); assay: Inhibition of human CYP3A using midazolam as substrate at 10 uM; type: ADME; details: probe midazolam
In short: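 Human liver microsomes, test compound at 10 µM, midazolam as CYP3A substrate; percent inhibition reported; run by a contract lab.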

[6] = molecular target: T1, 5-hydroxytryptamine receptor 2C (Homo sapiens); assay: Agonist activity at human 5-HT2C receptor expressed in HEK293 cells assessed as calcium flux by FLIPR assay relative to 5-HT; type: functional, cell-based; in short: as §2
[7] = Permeability from basolateral to apical side in human Caco2 cells at pH 7.4; type: ADME, cell-based; details: caco-2, pH 7.4
In short: (§4)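 Caco-2 monolayer permeability measured A–B and B–A in pH 7.4 buffer, reported as ×10−6 cm/s; A–B/B–A ratio derived from these.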

Salmonella typhimurium [8] = assay: Mutagenic activity in Salmonella typhimurium TA1537 at 10 to 100 uM by ames test; type: toxicity, organism-based; details: salmonella enterica subsp. enterica serovar typhimurium
In short: (§5)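 Ames fluctuation test in Salmonella strains TA98, TA100, TA1535 and TA1537, with and without S9, at 10, 50 and 100 µM; scored negative or positive.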

Salmonella typhimurium [9] = assay: Mutagenic activity in Salmonella typhimurium TA1537 at 10 to 100 uM by ames test in presence of S9 mixture; type: toxicity, organism-based; details: salmonella enterica subsp. enterica serovar typhimurium; in short: as §5
[10] = Permeability from apical to basolateral side in human Caco2 cells at pH 7.4; type: ADME, cell-based; details: caco-2, pH 7.4; in short: as §4
CYP2B6 = molecular target: T4, CYP2B6 (Homo sapiens, UniProt P20813); assay: Inhibition of human CYP2B6 using bupropion as substrate at 10 uM; type: ADME; details: probe bupropion
T4 sequence (P20813 whole entry): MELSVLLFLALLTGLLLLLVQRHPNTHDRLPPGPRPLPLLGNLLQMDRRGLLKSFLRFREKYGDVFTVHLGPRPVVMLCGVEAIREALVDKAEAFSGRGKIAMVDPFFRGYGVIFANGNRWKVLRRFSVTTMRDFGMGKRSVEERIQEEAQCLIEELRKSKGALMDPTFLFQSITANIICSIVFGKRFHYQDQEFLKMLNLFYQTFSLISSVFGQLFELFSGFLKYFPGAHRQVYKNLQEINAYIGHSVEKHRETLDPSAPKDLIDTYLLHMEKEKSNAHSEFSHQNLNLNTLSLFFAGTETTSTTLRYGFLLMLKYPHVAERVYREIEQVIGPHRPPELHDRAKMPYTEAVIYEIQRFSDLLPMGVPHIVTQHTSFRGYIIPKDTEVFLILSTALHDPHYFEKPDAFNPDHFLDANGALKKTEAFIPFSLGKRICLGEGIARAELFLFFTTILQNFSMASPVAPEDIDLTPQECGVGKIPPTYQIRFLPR

[11] = Drug uptake in CD1 mouse brain at 10 mg/kg, ip after 2 hrs; type: ADME, organism-based; parameters: dose 10 mg/kg, route intraperitoneal; details: read-out: Drug uptake
In short: (§6)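 CD1 mice received a single 10 mg/kg ip dose formulated in pure water. Brain (ng/g) and plasma (ng/mL) levels were measured at 0.5 and 2 h. Brain/plasma ratio assumed a brain tissue density of 1 g/mL.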

Salmonella typhimurium [12] = assay: Mutagenic activity in Salmonella typhimurium TA1535 at 10 to 100 uM by ames test in presence of S9 mixture; type: toxicity, organism-based; details: salmonella enterica subsp. enterica serovar typhimurium; in short: as §5
[13] = Plasma concentration in CD1 mouse at 10 mg/kg, ip after 0.5 hrs; type: ADME, organism-based; parameters: dose 10 mg/kg, route intraperitoneal; in short: as §6
CYP2C9 = CYP2C9 (Homo sapiens, UniProt P11712); assay: Inhibition of human CYP2C9 using diclofenac as substrate at 10 uM; type: ADME; details: probe diclofenac
Salmonella typhimurium [14] = assay: Mutagenic activity in Salmonella typhimurium TA1535 at 10 to 100 uM by ames test; type: toxicity, organism-based; details: salmonella enterica subsp. enterica serovar typhimurium; in short: as §5
Salmonella typhimurium [15] = assay: Mutagenic activity in Salmonella typhimurium TA98 at 10 to 100 uM by ames test; type: toxicity, organism-based; details: salmonella enterica subsp. enterica serovar typhimurium; in short: as §5
Liver = assay: Metabolic stability in mouse liver microsomes; type: ADME; in short: as §3
Salmonella typhimurium [16] = assay: Mutagenic activity in Salmonella typhimurium TA100 at 10 to 100 uM by ames test in presence of S9 mixture; type: toxicity, organism-based; details: salmonella enterica subsp. enterica serovar typhimurium; in short: as §5
Salmonella typhimurium [17] = assay: Mutagenic activity in Salmonella typhimurium TA98 at 10 to 100 uM by ames test in presence of S9 mixture; type: toxicity, organism-based; details: salmonella enterica subsp. enterica serovar typhimurium; in short: as §5
[18] = molecular target: T2, 5-hydroxytryptamine receptor 2C; assay: Agonist activity at human 5-HT2C receptor expressed in HEK293 cells assessed as calcium flux by FLIPR assay; type: functional, cell-based
[19] = molecular target: T5, 5-hydroxytryptamine receptor 2A (Homo sapiens, UniProt P28223); assay: Agonist activity at human 5-HT2A receptor expressed in HEK293 cells assessed as calcium flux by FLIPR assay relative to 5-HT; type: functional, cell-based; in short: as §2
Mus musculus = assay: Antipsychotic activity in C57BL/6J mouse assessed as reduction of amphetamine-induced locomotor activity at 10 to 20 mg/kg, ip administered 15 mins prior to amphetamine challenge measured for 105 mins by open field test relative to vehicle-treated control; type: functional, organism-based
CYP2C19 = CYP2C19 (Homo sapiens, UniProt P33261); assay: Inhibition of human CYP2C19 using omeprazole as substrate at 10 uM; type: ADME; details: probe omeprazole
[20] = Plasma protein binding in human at 10 uM; type: ADME, cell-free
In short: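 Human plasma protein binding determined at 10 µM compound, expressed as % bound.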

[21] = molecular target: T5, 5-hydroxytryptamine receptor 2A; assay: Agonist activity at human 5-HT2A receptor expressed in HEK293 cells assessed as calcium flux by FLIPR assay; type: functional, cell-based
[22] = Drug uptake in CD1 mouse brain at 10 mg/kg, ip after 0.5 hrs; type: ADME, organism-based; parameters: dose 10 mg/kg, route intraperitoneal; details: read-out: Drug uptake; in short: as §6
[23] = Plasma concentration in CD1 mouse at 10 mg/kg, ip after 2 hrs; type: ADME, organism-based; parameters: dose 10 mg/kg, route intraperitoneal; in short: as §6
CYP2D6 = CYP2D6 (Homo sapiens, UniProt P10635); assay: Inhibition of human CYP2D6 using dextromethorphan as substrate at 10 uM; type: ADME; details: probe dextromethorphan
Salmonella typhimurium [24] = assay: Mutagenic activity in Salmonella typhimurium TA100 at 10 to 100 uM by ames test; type: toxicity, organism-based; details: salmonella enterica subsp. enterica serovar typhimurium; in short: as §5

T3 sequence (P41595 whole entry): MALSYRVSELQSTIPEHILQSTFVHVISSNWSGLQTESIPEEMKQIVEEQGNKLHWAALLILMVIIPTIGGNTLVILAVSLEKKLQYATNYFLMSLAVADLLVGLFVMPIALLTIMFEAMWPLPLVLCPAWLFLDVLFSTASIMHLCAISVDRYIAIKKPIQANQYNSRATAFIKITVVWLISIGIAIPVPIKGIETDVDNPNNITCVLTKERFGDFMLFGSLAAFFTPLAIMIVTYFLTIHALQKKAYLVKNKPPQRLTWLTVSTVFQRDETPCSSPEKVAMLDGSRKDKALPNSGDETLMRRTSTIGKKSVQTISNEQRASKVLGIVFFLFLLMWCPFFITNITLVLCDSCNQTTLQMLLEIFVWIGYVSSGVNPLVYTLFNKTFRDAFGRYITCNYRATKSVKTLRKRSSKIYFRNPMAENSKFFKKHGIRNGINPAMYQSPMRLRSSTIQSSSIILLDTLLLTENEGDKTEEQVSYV
T5 sequence (P28223 whole entry): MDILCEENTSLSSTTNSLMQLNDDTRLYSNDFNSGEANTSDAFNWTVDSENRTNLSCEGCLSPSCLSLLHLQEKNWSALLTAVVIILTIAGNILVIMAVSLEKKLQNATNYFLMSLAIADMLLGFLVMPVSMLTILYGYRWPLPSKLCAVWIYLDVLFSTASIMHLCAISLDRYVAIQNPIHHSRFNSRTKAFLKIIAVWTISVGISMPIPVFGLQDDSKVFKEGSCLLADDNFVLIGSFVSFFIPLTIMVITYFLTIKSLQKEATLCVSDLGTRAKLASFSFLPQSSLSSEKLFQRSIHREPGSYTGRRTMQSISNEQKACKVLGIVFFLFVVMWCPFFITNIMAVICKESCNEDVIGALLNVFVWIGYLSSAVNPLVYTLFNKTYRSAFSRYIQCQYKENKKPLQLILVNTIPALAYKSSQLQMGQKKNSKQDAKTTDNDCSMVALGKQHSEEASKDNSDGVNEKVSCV
CYP2C9, sequence (P11712 whole entry): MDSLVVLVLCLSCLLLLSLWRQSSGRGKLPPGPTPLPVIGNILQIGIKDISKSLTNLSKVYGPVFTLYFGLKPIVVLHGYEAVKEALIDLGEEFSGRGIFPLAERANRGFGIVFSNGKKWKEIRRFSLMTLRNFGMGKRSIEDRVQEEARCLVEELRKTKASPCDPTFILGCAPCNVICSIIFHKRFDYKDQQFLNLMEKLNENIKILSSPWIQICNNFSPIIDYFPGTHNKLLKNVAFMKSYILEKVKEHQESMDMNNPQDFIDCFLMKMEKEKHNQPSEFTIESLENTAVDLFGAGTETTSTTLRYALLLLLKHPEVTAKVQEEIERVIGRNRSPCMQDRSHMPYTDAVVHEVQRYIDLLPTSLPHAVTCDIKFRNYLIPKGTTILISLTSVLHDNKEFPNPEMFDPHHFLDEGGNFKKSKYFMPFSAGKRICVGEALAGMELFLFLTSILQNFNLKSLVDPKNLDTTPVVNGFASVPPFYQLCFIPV
CYP2D6, sequence (P10635 whole entry): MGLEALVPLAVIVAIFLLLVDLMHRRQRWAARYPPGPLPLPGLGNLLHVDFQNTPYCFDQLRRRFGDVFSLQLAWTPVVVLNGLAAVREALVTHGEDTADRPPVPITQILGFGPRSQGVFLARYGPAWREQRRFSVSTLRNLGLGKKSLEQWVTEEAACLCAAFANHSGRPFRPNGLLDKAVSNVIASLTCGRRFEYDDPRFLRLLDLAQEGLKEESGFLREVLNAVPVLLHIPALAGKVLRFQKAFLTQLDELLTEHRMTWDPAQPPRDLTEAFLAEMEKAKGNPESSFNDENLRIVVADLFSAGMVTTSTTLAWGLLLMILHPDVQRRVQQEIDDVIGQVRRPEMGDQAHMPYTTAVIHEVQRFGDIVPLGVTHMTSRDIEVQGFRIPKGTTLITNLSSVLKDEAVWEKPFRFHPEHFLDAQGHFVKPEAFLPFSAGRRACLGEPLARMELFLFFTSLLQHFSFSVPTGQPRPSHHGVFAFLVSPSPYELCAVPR
CYP2C19, sequence (P33261 whole entry): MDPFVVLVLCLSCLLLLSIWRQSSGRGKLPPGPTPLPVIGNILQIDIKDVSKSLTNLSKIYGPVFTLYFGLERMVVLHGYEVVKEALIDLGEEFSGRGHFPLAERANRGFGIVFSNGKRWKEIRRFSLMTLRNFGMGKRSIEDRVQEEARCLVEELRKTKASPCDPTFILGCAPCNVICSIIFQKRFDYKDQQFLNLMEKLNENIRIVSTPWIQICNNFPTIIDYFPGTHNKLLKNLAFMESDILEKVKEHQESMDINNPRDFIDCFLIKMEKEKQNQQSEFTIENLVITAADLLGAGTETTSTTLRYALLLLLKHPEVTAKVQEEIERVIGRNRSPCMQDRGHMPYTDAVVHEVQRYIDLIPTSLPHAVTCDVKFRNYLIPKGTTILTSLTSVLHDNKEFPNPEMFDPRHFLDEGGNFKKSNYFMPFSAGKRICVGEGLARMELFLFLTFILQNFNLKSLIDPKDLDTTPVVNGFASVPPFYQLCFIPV

## Clc1cccc(COc2cncc(N3CCNCC3)n2)c1
[1]
  Emax: 93%
[2]
  EC50: 0.11 nM
Homo sapiens
  Ratio EC50: 600
[3]
  EC50: 65.3 nM
  Emax: 57%

## Cl.NC[C@H]1C[C@@H]1c1cc(Cl)ccc1OCCF
[4]
  EC50: 632 nM
[5]
  Emax: 31%
Liver microsome
  Stability: 95%
CYP3A
  inhibition at 10 µM: 22%
[6]
  Emax: 86%
[7]
  permeability: 17.5 ×10⁻⁶ cm/s
Salmonella typhimurium [8]
  Activity: Non-toxic
Salmonella typhimurium [9]
  Activity: Non-toxic
[10]
  permeability: 35.5 ×10⁻⁶ cm/s
CYP2B6
  inhibition at 10 µM: 58%
[11]
  concentration at 2 h: 13400 ng/g
Salmonella typhimurium [12]
  Activity: Non-toxic
[13]
  concentration at 0.5 h: 1200 ng/mL
CYP2C9
  inhibition at 10 µM: 33%
Salmonella typhimurium [14]
  Activity: Non-toxic
Salmonella typhimurium [15]
  Activity: Non-toxic
Liver
  Stability: 74%
Salmonella typhimurium [16]
  Activity: Non-toxic
Salmonella typhimurium [17]
  Activity: Non-toxic
[18]
  EC50: 32 nM
[19]
  Emax: 35%
Mus musculus
  Activity: Active
CYP2C19
  inhibition at 10 µM: 21%
[20]
  PPB: 57%
[21]
  EC50: 1480 nM
[22]
  concentration at 0.5 h: 12800 ng/g
[23]
  concentration at 2 h: 874 ng/mL
CYP2D6
  inhibition at 10 µM: 79%
Salmonella typhimurium [24]
  Activity: Non-toxic
